ChEMBL document CHEMBL2346505, “Pyranoflavones: a group of small-molecule probes for exploring the active site cavities of cytochrome P450 enzymes 1A1, 1A2, and 1B1” (J Med Chem, 2013)

Key:
Format in all cases: ADME
[1] = biological target: T1, Cytochrome P450 2B1 (Rattus norvegicus, UniProt P00176); test: Inhibition of CYP2B1 (unknown origin)-mediated depentylation of resorufin pentyl ether after 5 mins by spectrofluorimetric analysis
T1 sequence (P00176 whole entry): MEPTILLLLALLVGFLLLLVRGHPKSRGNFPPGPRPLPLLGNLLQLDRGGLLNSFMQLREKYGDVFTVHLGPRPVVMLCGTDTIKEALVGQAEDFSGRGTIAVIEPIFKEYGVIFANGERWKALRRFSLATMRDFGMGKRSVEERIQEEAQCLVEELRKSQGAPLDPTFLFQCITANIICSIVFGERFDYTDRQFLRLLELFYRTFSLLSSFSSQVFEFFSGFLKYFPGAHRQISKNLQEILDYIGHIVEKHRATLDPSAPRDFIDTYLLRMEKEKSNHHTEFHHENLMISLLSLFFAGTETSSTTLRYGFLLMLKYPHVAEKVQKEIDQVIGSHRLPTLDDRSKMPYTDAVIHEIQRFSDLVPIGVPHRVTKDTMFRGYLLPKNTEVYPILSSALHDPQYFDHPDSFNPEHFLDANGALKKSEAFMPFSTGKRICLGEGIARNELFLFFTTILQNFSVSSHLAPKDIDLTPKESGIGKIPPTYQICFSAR
How it was run: (§1)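 Microsomal P450 (final 5 nM) in 0.1 M potassium phosphate pH 7.6 with MgCl2; resorufin ether or coumarin substrate final 5 μM from DMSO stock; inhibitor added in DMSO, DMSO alone for controls. Reaction started with NADPH regenerating system (NADP+, glucose 6-phosphate, G6P dehydrogenase) at 37 °C; product formation followed fluorimetrically as progress curves.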

[2] = biological target: T2, Cytochrome P450 2A6 (Homo sapiens, UniProt P11509); test: Inhibition of CYP2A6 (unknown origin)-mediated coumarin 7-hydroxylation after 5 mins by spectrofluorimetric analysis; how it was run: as §1
T2 sequence (P11509 whole entry): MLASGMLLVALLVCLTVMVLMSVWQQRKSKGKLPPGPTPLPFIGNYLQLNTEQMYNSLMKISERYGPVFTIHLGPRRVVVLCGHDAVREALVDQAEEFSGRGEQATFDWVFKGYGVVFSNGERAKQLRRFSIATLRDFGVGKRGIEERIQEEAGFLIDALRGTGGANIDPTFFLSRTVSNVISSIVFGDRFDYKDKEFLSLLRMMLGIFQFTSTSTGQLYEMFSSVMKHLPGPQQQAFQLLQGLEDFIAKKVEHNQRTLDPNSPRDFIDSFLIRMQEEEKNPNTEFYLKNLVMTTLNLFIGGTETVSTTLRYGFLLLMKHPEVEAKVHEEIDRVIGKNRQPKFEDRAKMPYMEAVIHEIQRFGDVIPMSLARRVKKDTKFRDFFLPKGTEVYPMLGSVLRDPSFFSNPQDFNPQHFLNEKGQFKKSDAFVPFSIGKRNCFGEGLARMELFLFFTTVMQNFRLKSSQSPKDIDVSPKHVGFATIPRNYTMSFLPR

[3] = tested on: CYP1A2 / CYP1A1; test: Selectivity ratio of IC50 for CYP1A2 (unknown origin) to IC50 for CYP1A1 (unknown origin); conditions: human; read-out: Ratio IC50
[4] = biological target: T3, Cytochrome P450 1B1 (Homo sapiens, UniProt Q16678); test: Inhibition of CYP1B1 (unknown origin)-mediated deethylation of resorufin ethyl ether after 5 mins by spectrofluorimetric analysis; how it was run: as §1
T3 sequence (Q16678 whole entry): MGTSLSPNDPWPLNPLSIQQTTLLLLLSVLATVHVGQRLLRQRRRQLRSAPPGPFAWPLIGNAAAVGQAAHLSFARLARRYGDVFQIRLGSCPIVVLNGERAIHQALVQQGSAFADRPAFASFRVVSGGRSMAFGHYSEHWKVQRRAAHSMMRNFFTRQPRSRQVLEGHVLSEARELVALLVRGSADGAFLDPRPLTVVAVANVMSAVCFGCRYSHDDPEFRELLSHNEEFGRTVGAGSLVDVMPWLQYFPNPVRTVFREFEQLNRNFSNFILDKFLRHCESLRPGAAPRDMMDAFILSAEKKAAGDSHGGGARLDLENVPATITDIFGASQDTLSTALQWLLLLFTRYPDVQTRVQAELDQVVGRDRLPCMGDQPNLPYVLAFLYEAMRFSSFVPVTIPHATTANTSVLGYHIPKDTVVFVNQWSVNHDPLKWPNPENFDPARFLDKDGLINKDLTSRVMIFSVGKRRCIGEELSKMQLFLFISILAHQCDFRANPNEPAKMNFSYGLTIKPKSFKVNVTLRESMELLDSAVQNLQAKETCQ

[5] = biological target: T4, Cytochrome P450 1A2 (Homo sapiens, UniProt P05177); test: Inhibition of CYP1A2 (unknown origin)-mediated demethylation of resorufin methyl ether after 5 mins by spectrofluorimetric analysis; how it was run: as §1
T4 sequence (P05177 whole entry): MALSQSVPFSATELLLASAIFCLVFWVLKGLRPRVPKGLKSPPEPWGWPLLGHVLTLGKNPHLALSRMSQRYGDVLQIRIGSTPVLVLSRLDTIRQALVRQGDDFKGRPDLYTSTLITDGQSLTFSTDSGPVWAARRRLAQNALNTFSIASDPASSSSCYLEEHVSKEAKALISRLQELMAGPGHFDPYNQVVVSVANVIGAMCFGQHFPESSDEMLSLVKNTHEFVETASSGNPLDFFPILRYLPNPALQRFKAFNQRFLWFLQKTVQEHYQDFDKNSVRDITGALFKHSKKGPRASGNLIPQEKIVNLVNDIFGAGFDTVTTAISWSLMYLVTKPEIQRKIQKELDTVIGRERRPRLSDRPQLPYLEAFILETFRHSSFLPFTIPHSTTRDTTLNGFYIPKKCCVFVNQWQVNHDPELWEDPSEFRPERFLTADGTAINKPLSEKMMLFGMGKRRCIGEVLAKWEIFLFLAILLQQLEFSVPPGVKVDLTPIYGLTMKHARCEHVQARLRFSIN

[6] = biological target: T5, Cytochrome P450 1A1 (Homo sapiens, UniProt P04798); test: Inhibition of CYP1A1 (unknown origin)-mediated deethylation of resorufin ethyl ether after 5 mins by spectrofluorimetric analysis; how it was run: as §1
T5 sequence (P04798 whole entry): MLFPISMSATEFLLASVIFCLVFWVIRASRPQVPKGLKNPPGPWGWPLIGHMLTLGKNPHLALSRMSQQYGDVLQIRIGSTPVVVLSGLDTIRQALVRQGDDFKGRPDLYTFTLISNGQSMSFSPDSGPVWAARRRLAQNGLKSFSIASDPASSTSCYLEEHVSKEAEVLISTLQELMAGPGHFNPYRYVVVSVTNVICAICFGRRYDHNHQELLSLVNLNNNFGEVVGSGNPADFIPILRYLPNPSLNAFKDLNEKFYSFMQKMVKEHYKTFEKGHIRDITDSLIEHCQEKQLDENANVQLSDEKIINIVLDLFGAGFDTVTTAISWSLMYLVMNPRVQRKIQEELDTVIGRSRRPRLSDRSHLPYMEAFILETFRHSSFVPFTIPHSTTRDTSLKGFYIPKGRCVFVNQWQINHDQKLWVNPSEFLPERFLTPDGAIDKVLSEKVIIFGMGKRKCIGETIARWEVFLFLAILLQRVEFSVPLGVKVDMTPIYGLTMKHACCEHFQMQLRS

[7] = biological target: T6, CYP1A2 (Homo sapiens, UniProt P05177); test: (§2) Irreversible inhibition of CYP1A2 (unknown origin)-mediated demethylation of resorufin methyl ether after 5 mins by spectrofluorimetric analysis; conditions: human, probe resorufin methyl ether
T6 sequence (P05177 whole entry): T4 sequence (P05177 whole entry)

[8] = biological target: T4, Cytochrome P450 1A2; test: as §2
[9] = biological target: T7, CYP1A1 (Homo sapiens, UniProt P04798); test: (§3) Irreversible inhibition of CYP1A1 (unknown origin)-mediated deethylation of resorufin ethyl ether after 5 mins by spectrofluorimetric analysis; conditions: human, probe resorufin ethyl ether
T7 sequence (P04798 whole entry): T5 sequence (P04798 whole entry)

[10] = biological target: T5, Cytochrome P450 1A1; test: as §3
[11] = biological target: T5, Cytochrome P450 1A1; test: Inhibition of CYP1A1 (unknown origin)-mediated deethylation of resorufin ethyl ether at 0.1 uM after 5 mins by spectrofluorimetric analysis
How it was run: (§4)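 Fluorimetric dealkylation of resorufin ether (ethyl for 1A1/1B1, methyl for 1A2) by microsomal P450 (final 5 nM), substrate final 5 μM, in 0.1 M potassium phosphate pH 7.6 with MgCl2 at 37 °C. Reaction started with NADPH regenerating system. Test compound at 0.1 μM in DMSO; activity compared with DMSO-only control.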

[12] = biological target: T4, Cytochrome P450 1A2; test: Inhibition of CYP1A2 (unknown origin)-mediated demethylation of resorufin methyl ether at 0.1 uM after 5 mins by spectrofluorimetric analysis; how it was run: as §4
[13] = biological target: T8, CYP1B1 (Homo sapiens, UniProt Q16678); test: Inhibition of CYP1B1 (unknown origin) dealkylation activity at 0.1 uM after 5 mins by spectrofluorimetric analysis relative to control; how it was run: as §4
T8 sequence (Q16678 whole entry): T3 sequence (Q16678 whole entry)

[14] = tested on: CYP1B1 over CYP1A2; test: Selectivity ratio for CYP1B1 (unknown origin) over CYP1A2 (unknown origin); conditions: human
How it was run: (§5)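 Ratio of IC50 values from fluorimetric dealkylation assays: resorufin ethyl ether deethylation (1A1, 1B1), resorufin methyl ether demethylation (1A2). Microsomal P450 5 nM final, substrate 5 μM final, 0.1 M potassium phosphate pH 7.6 with MgCl2, NADPH-regenerating system, 37 °C. Inhibitor 0.1–100 μM in DMSO. IC50s from progress curves, three independent experiments.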

[15] = tested on: CYP1B1 over CYP1A1; test: Selectivity ratio for CYP1B1 (unknown origin) over CYP1A1 (unknown origin); conditions: human; how it was run: as §5

Compound | IC50 [1] [µM] | IC50 [2] [µM] | inhibition (INH) [4] | IC50 [5] [µM] | IC50 [6] [µM] | also measured
O=c1cc(-c2ccccc2)oc2ccc3c(c12)OCC=C3 | > 25 | > 25 | Active | 1.13 | 0.32 | selectivity ratio [3]: 3.5
O=c1cc(-c2ccccc2)oc2c3c(ccc12)OCC=C3 | > 25 | > 25 | Active | – | 0.27 | –
O=c1cc(-c2ccc3c(c2)C=CCO3)oc2ccccc12 | 6.62 | > 25 | Active | – | – | –
C#CCOc1cc(O)c2c(=O)cc(-c3ccccc3)oc2c1 | > 25 | > 25 | Active | 0.089 | 0.35 | –
C#CCOc1cccc(-c2cc(=O)c3c(O)cccc3o2)c1 | 4.08 | > 25 | Active | – | – | kinact at 5 min [7]: 0.000367 s⁻¹; Ki [8]: 0.071 µM; kinact at 5 min [9]: 0.00317 s⁻¹; Ki [10]: 0.13 µM
C#CCOc1ccc(-c2cc(=O)c3c(O)cccc3o2)cc1 | > 25 | > 25 | Active | > 20 | – | inhibition (INH) [11]: Not Active; inhibition (INH) [12]: Not Active; inhibition at 5 min, 0.1 µM [13]: 50%; selectivity ratio [14]: > 250; selectivity ratio [15]: 100
C#CCOc1ccc(-c2cc(=O)c3c(ccc4ccccc43)o2)cc1 | – | – | – | 0.6 | 0.041 | selectivity ratio [3]: 5
O=c1cc(-c2cccc3c2OCC=C3)oc2ccccc12 [2'H,4H-[2,8'-BICHROMEN]-4-ONE] | 6.29 | > 25 | Active | – | – | –
O=c1cc(-c2ccccc2)oc2c1ccc1ccccc12 [ALPHA-NAPHTHOFLAVONE] | 13 | > 25 | Active | – | 0.043 | –
O=c1cc(-c2ccccc2)oc2ccc3ccccc3c12 [BETA-NAPHTHOFLAVONE] | > 25 | > 25 | Active | 0.47 | 0.054 | selectivity ratio [3]: 5
O=c1cc(-c2ccccc2)oc2cc(O)cc(O)c12 [CHRYSIN] | > 25 | > 25 | Active | – | – | –

Further lines, with some results ahead:

IC50 [1] [µM] | IC50 [2] [µM] | inhibition (INH) [4] | IC50 [5] [µM] | IC50 [6] [µM] | Compound | also measured
> 25 | > 25 | Active | 0.76 | 0.15 | O=c1cc(-c2ccccc2)oc2ccc3c(c12)C=CCO3 | selectivity ratio [3]: 5
> 25 | > 25 | Active | – | 0.11 | O=c1cc(-c2ccccc2)oc2c3c(cc(O)c12)OCC=C3 | –
> 25 | > 25 | Active | – | – | O=c1cc(-c2ccccc2)oc2cc3c(c(O)c12)C=CCO3 | –
> 25 | > 25 | Active | – | – | O=c1cc(-c2cccc3c2C=CCO3)oc2cccc(O)c12 | –
> 25 | > 25 | Active | – | – | O=c1cc(-c2ccc3c(c2)OCC=C3)oc2cccc(O)c12 | –
> 25 | > 25 | Active | – | – | O=c1cc(-c2ccc3c(c2)C=CCO3)oc2cccc(O)c12 | –
7.12 | > 25 | Active | – | – | O=c1cc(-c2cccc3c2C=CCO3)oc2ccccc12 [2'H,4H-[2,5'-BICHROMEN]-4-ONE] | –
